Results on 1 compound are retold here after ChEMBL document CHEMBL1128448, “Synthesis and antifungal activity of new azole derivatives containing an N-acylmorpholine ring” (1995).

Values after ≈ are worked out from the molar mass of the structure shown. Some results are limits rather than exact numbers.

For assay [1], the system named is Candida albicans. Nature of the assay: In vitro evaluation of minimum inhibitory concentration against Candida albicans 76. Format: functional. The essentials: (§1)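 Stocks are 800 μg/mL in 50% ethanol. Each plate gets 10 μL of inoculum at 10^5 cfu/mL. Incubation at 25 °C, 48 h for yeasts and 120 h for dermatophytes and molds. Organisms are ATCC strains or clinical isolates.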

Assay [2] concerns Candida albicans. Nature of the assay: In vivo evaluation of minimum inhibitory concentration against Candida albicans 406. It counts as functional. Put shortly:
(§2)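 Broth macrodilution MIC following NCCLS M27-P, in RPMI-1640 buffered with 0.165 M MOPS. Fluconazole was dissolved in water and other drugs in DMSO. C. parapsilosis ATCC 22019 served as the reference strain in every run. MIC was the lowest concentration giving turbidity at or below the 80% inhibition standard.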

In assay [3] the test system is Kluyveromyces marxianus. Nature of the assay: In vivo Evaluation of minimum inhibitory concentration against Candida pseudotropicalis 13. It counts as functional. The essentials: as §1
Assay [4] has as its system Candida parapsilosis. Nature of the assay: In vitro evaluation of minimum inhibitory concentration against Candida parapsilosis 61. Format: functional. The essentials:
as §1

The test system of assay [5] is Mus sp. The assay is described as follows: In vivo evaluation of % survival rate after peroral administration on 5th day at dose 2.5 mg/kg. It counts as functional. To be noted: route oral, 2.5 mg/kg.
The subject of assay [6] is Pichia kudriavzevii. The assay is described as follows: In vitro evaluation of minimum inhibitory concentration against Candida krusei 70. Format: functional. Put shortly:
as §1

Assay [7] has as its system Nakaseomyces glabratus. Nature of the assay: In vitro evaluation of minimum inhibitory concentration against Torulopsis glabrata 78. It counts as functional. The essentials: as §1
Assay [8] deals with Meyerozyma guilliermondii. The assay is described as follows: In vitro evaluation of minimum inhibitory concentration against Candida guilliermondii 26. It counts as functional. The essentials:
as §1

In assay [9] the test system is Mus sp. The assay is described as follows: In vivo evaluation of % survival rate after peroral administration on 7th day at dose 2.5 mg/kg. The note with it: route oral, 2.5 mg/kg. It counts as functional.
In assay [10] the test system is Aspergillus fumigatus. The assay is described as follows: In vitro evaluation of minimum inhibitory concentration against Aspergillus fumigatus 33. It counts as functional. The essentials:
as §1

Assay [11] has as its system Trichophyton rubrum. Nature of the assay: In vitro evaluation of minimum inhibitory concentration against Trichophyton rubrum 90. It counts as functional. Put shortly: as §1
Assay [12] concerns Mus sp. The assay is described as follows: In vivo evaluation of % survival rate after peroral administration on 9th day at dose 2.5 mg/kg. It counts as functional. To be noted: route oral, 2.5 mg/kg.
For assay [13], the system named is Nannizzia gypsea. The assay is described as follows: In vitro evaluation of minimum inhibitory concentration against Microsporum gypseum 22. Format: functional. Put shortly: as §1
Assay [14] deals with Mus sp. The assay is described as follows: In vivo evaluation of % survival rate after peroral administration on 3rd day at dose 2.5 mg/kg. Format: functional. The note with it: route oral, 2.5 mg/kg.
The test system of assay [15] is Candida albicans. Nature of the assay: In vivo evaluation of minimum inhibitory concentration against Candida albicans 60. Format: functional. Put shortly:
as §2

Assay [16] deals with Trichophyton benhamiae. The assay is described as follows: In vitro evaluation of minimum inhibitory concentration against Trichophyton mentagrophytes 23. Format: functional, Arthroderma benhamiae. Put shortly:
as §1

Assay [17] deals with Microsporum canis. The assay is described as follows: In vitro evaluation of minimum inhibitory concentration against Microsporum canis 47. It counts as functional. The essentials: as §1

`C[C@H]1N(C(=O)c2ccc(C(F)(F)F)cc2)CCO[C@@]1(Cn1cncn1)c1ccc(F)cc1F` (stereo in doubt; (+)-41): the MIC (as a rule, the lowest concentration found to suppress growth) in assay [1] is above 80 µg/mL; in assay [2], above 80 µg/mL; in assay [3], 10 µg/mL (≈ 21.4 µM); in assay [4], above 80 µg/mL; in assay [6], above 80 µg/mL; in assay [7], above 80 µg/mL. Also, the MIC in assay [8] was above 80 µg/mL; in assay [10], above 80 µg/mL; in assay [11], 80 µg/mL (≈ 172 µM); in assay [13], above 80 µg/mL; in [15], above 80 µg/mL; in assay [16], above 80 µg/mL. Moreover, the MIC in assay [17] is above 80 µg/mL. Also, the Survival worked out at 0% in assay [5], 0% in assay [9], 0% in assay [12] and 10% in assay [14].
